The source of these data is ChEMBL document CHEMBL1145027, “Design and synthesis of statine-based cell-permeable peptidomimetic inhibitors of human beta-secretase” (J Med Chem, 2003).

Where a SMILES comes first, the peptide text is derived from it. [ ]: non-standard residue; d: D form. Sta = CC(C)C[C@H](N)[C@@H](O)CC(=O)O

In the first assay the test system is HEK293. In words: Inhibition of A beta-secretion in transfected human embryonic kidney (HEK293) cells. The class given is functional, cell-based. The method in brief:
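Transfected HEK-293 cells incubated with inhibitor; Aβ secretion measured and EC50 taken as the concentration giving 50% inhibition of Aβ production.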
The EC50 is the midpoint of the concentration-response curve. A high value points to a need for much substance. `COC(=O)[C@@H]1CC(NC(=O)[C@H](NC(=O)C[C@H](O)[C@@H](Cc2cc(F)cc(F)c2)NC(=O)C(O)c2ccccc2-c2ccccc2)C(C)C)C[C@H](C(=O)OC)C1` (single isomer, unassigned; isomer 1): the 50% effective concentration (EC50) was found to be 4 µM.

With `COC(=O)[C@@H]1CC(NC(=O)[C@H](NC(=O)C[C@H](O)[C@@H](Cc2cc(F)cc(F)c2)NC(=O)C(O)c2ccccc2-c2ccccc2)C(C)C)C[C@H](C(=O)OC)C1` (single isomer, unassigned; isomer 2), the EC50 was above 10 µM.

For the next assay, the target named is Beta-secretase 1 (Homo sapiens, UniProt P56817). Put plainly: Inhibition of human beta-secretase (BACE) in MBP-C125 assay. The method in brief: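 BACE activity measured with maltose-binding protein fused C-125 (MBP-C125) substrate; IC50 taken as the concentration giving 50% inhibition of enzyme activity, averaged from two or more runs.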
Beta-secretase 1, sequence (P56817 whole entry, the tested form may be a part): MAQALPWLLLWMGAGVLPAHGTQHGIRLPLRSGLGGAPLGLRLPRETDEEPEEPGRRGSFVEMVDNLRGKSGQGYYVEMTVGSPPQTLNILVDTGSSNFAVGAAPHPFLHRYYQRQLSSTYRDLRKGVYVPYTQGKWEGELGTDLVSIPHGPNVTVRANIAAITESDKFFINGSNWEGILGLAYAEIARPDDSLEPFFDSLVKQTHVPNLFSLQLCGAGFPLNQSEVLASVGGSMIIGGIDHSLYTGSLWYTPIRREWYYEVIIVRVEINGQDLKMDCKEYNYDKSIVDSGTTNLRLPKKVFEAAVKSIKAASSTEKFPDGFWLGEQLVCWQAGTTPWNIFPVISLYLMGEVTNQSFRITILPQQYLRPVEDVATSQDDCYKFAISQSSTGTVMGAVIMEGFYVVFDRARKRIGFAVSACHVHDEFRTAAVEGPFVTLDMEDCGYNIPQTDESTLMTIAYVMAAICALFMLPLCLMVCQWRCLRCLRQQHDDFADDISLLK
For orientation: IC50 means the point on the concentration scale where inhibition reaches its midpoint. A lower IC50 goes with higher potency. Compound `CC(C)C[C@H](NC(=O)C(O)c1cccc2ccccc12)[C@@H](O)CC(=O)N[C@H](C(=O)NC1C[C@@H](C(=O)O)C[C@@H](C(=O)O)C1)C(C)C` (stereo partly specified) had an IC50 of 3 µM.

On to `CC(C)CC(NC(=O)c1ccc2ccccc2c1)[C@@H](O)CC(=O)N[C@@H](C(=O)N[C@H](C)C(=O)N[C@H](CCC(=O)O)C(=O)N[C@H](Cc1ccccc1)C(=O)O)C(C)C` (stereo partly specified), for which the half-maximal inhibitory concentration (IC50) amounted to 48 µM.

As to `CC(C)CC(NC(=O)C(O)c1cccc2ccccc12)[C@@H](O)CC(=O)N[C@@H](C(=O)N[C@H](C)C(=O)N[C@H](CCC(=O)O)C(=O)N[C@H](Cc1ccccc1)C(=O)O)C(C)C` (stereo partly specified), the IC50 came to 4 µM.

Compound `CSCC[C@H](NC(=O)[C@@H](NC(=O)OC(C)(C)C)C(C)C)C(=O)NC(CC(C)C)[C@@H](O)CC(=O)N[C@@H](C(=O)NCc1ccc(C(=O)O)cc1)C(C)C` (stereo partly specified) came in with an IC50 of 4 µM.

For `CC(C)CC(NC(=O)Cc1ccccc1)[C@@H](O)CC(=O)N[C@@H](C(=O)N[C@H](C)C(=O)N[C@H](CCC(=O)O)C(=O)N[C@H](Cc1ccccc1)C(=O)O)C(C)C` (stereo partly specified), the half-inhibitory concentration (IC50) is 130 µM.

On to `CSCC[C@H](NC(=O)[C@@H](NC(=O)OC(C)(C)C)C(C)C)C(=O)NC(CC(C)C)[C@@H](O)CC(=O)N[C@@H](C(=O)NC1CCCCC1)C(C)C` (stereo partly specified), for which the IC50 is above 200 µM.

As to `CC(C)CC(NC(=O)C(O)c1cccc(Oc2ccccc2)c1)[C@@H](O)CC(=O)N[C@@H](C(=O)N[C@H](C)C(=O)N[C@H](CCC(=O)O)C(=O)N[C@H](Cc1ccccc1)C(=O)O)C(C)C` (stereo partly specified), the IC50 was 6 µM.

In turn, `CSCC[C@H](NC(=O)[C@@H](NC(=O)OC(C)(C)C)C(C)C)C(=O)NC(CC(C)C)[C@@H](O)CC(=O)N[C@@H](C(=O)NCc1ccncc1)C(C)C` (stereo partly specified) came in with an IC50 above 100 µM.

Compound `CSCC[C@H](NC(=O)[C@@H](NC(=O)OC(C)(C)C)C(C)C)C(=O)NC(CC(C)C)[C@@H](O)CC(=O)N[C@@H](C(=O)NCc1cccc(C(=O)O)c1)C(C)C` (stereo partly specified) displayed an IC50 of 4 µM.

Compound `CC(C)CC(NC(=O)Cc1ccc(-c2ccccc2)cc1)[C@@H](O)CC(=O)N[C@@H](C(=O)N[C@H](C)C(=O)N[C@H](CCC(=O)O)C(=O)N[C@H](Cc1ccccc1)C(=O)O)C(C)C` (stereo partly specified) yielded an IC50 of 56 µM.

Compound `CO[C@H](C(=O)NC(CC(C)C)[C@@H](O)CC(=O)N[C@@H](C(=O)N[C@H](C)C(=O)N[C@H](CCC(=O)O)C(=O)N[C@H](Cc1ccccc1)C(=O)O)C(C)C)c1ccccc1` (stereo partly specified) gave an IC50 of 28 µM.

With `COc1cc(CC(=O)NC(CC(C)C)[C@@H](O)CC(=O)N[C@@H](C(=O)N[C@H](C)C(=O)N[C@H](CCC(=O)O)C(=O)N[C@H](Cc2ccccc2)C(=O)O)C(C)C)cc(OC)c1OC` (stereo partly specified), the midpoint of inhibition, the IC50, lay at 94 µM.

For `COC(=O)[C@@H]1CC(NC(=O)[C@H](NC(=O)C[C@H](O)C(CC(C)C)NC(=O)[C@H](CCSC)NC(=O)[C@@H](NC(=O)OC(C)(C)C)C(C)C)C(C)C)C[C@H](C(=O)OC)C1` (stereo partly specified), the midpoint of inhibition, the IC50, lay at 10 µM.

With `CC(C)CC(NC(=O)Cc1ccc(F)cc1F)[C@@H](O)CC(=O)N[C@@H](C(=O)N[C@H](C)C(=O)N[C@H](CCC(=O)O)C(=O)N[C@H](Cc1ccccc1)C(=O)O)C(C)C` (stereo partly specified), half-maximal inhibition (IC50) required 140 µM.

`COC(=O)CCCCC(=O)NC(CC(C)C)[C@@H](O)CC(=O)N[C@@H](C(=O)N[C@H](C)C(=O)N[C@H](CCC(=O)O)C(=O)N[C@H](Cc1ccccc1)C(=O)O)C(C)C` (stereo partly specified) registered an IC50 of 50 µM.

Consider `CSCC[C@H](NC(=O)[C@@H](NC(=O)OC(C)(C)C)C(C)C)C(=O)NC(CC(C)C)[C@@H](O)CC(=O)N[C@@H](C(=O)NCc1ccccc1)C(C)C` (stereo partly specified), for which the IC50 is above 200 µM.

As to `CC(C)C[C@H](NC(=O)C(O)c1ccccc1Br)[C@@H](O)CC(=O)N[C@H](C(=O)NCc1ccc(C(=O)O)cc1)C(C)C` (stereo partly specified), the IC50 came to 40 µM.

`CC(C)Cc1ccc(C(=O)NC(CC(C)C)[C@@H](O)CC(=O)N[C@@H](C(=O)N[C@H](C)C(=O)N[C@H](CCC(=O)O)C(=O)N[C@H](Cc2ccccc2)C(=O)O)C(C)C)cc1` (stereo partly specified) had an IC50 of 28 µM.

`CSCC[C@H](NC(=O)[C@@H](NC(=O)OC(C)(C)C)C(C)C)C(=O)NC(CC(C)C)[C@@H](O)CC(=O)N[C@@H](C(=O)NCc1ccc2c(c1)OCO2)C(C)C` (stereo partly specified): the IC50 was above 100 µM.

Compound `CSCC[C@H](NC(=O)[C@@H](NC(=O)OC(C)(C)C)C(C)C)C(=O)NC(CC(C)C)[C@@H](O)CC(=O)N[C@@H](C(=O)NO)C(C)C` (stereo partly specified) displayed an IC50 of 94 µM.

`CSCC[C@H](NC(=O)[C@@H](NC(=O)OC(C)(C)C)C(C)C)C(=O)NC(CC(C)C)[C@@H](O)CC(=O)N[C@@H](C(=O)NC1C[C@@H](C(=O)O)C[C@@H](C(=O)O)C1)C(C)C` (stereo partly specified) registered an IC50 of 0.3 µM.

The compound `CC(C)CC(NC(=O)CCCOc1ccccc1)[C@@H](O)CC(=O)N[C@@H](C(=O)N[C@H](C)C(=O)N[C@H](CCC(=O)O)C(=O)N[C@H](Cc1ccccc1)C(=O)O)C(C)C` (stereo partly specified) had an IC50 of 25 µM.

For `CSCC[C@H](NC(=O)[C@@H](NC(=O)OC(C)(C)C)C(C)C)C(=O)NC(CC(C)C)[C@@H](O)CC(=O)N[C@@H](C(=O)NCc1cccc(OCC(=O)O)c1)C(C)C` (stereo partly specified), the IC50 is 5 µM.

For the compound `CC(C)CC(NC(=O)C(O)c1ccccc1Br)[C@@H](O)CC(=O)N[C@@H](C(=O)N[C@H](C)C(=O)N[C@H](CCC(=O)O)C(=O)N[C@H](Cc1ccccc1)C(=O)O)C(C)C` (stereo partly specified), the IC50 was 3 µM.

In turn, `CC(C)CC(NC(=O)C(O)c1ccccc1Oc1ccccc1)[C@@H](O)CC(=O)N[C@@H](C(=O)N[C@H](C)C(=O)N[C@H](CCC(=O)O)C(=O)N[C@H](Cc1ccccc1)C(=O)O)C(C)C` (stereo partly specified) gave an IC50 of 14 µM.

`COC(=O)CCCNC(=O)[C@H](NC(=O)C[C@H](O)C(CC(C)C)NC(=O)[C@H](CCSC)NC(=O)[C@@H](NC(=O)OC(C)(C)C)C(C)C)C(C)C` (stereo partly specified) registered an IC50 of 47 µM.

Turning to `CCCCNC(=O)[C@H](NC(=O)C[C@H](O)C(CC(C)C)NC(=O)[C@H](CCSC)NC(=O)[C@@H](NC(=O)OC(C)(C)C)C(C)C)C(C)C` (stereo partly specified), the IC50 was above 200 µM.

Consider `CCCCOc1ccc(C(=O)NC(CC(C)C)[C@@H](O)CC(=O)N[C@@H](C(=O)N[C@H](C)C(=O)N[C@H](CCC(=O)O)C(=O)N[C@H](Cc2ccccc2)C(=O)O)C(C)C)cc1` (stereo partly specified), for which the IC50 came to 27 µM.

`CC(C)CC(NC(=O)[C@@H](O)c1ccccc1)[C@@H](O)CC(=O)N[C@@H](C(=O)N[C@H](C)C(=O)N[C@H](CCC(=O)O)C(=O)N[C@H](Cc1ccccc1)C(=O)O)C(C)C` (stereo partly specified) returned an IC50 of 17 µM.

For `CO[C@](C)(C(=O)NC(CC(C)C)[C@@H](O)CC(=O)N[C@@H](C(=O)N[C@H](C)C(=O)N[C@H](CCC(=O)O)C(=O)N[C@H](Cc1ccccc1)C(=O)O)C(C)C)c1ccccc1` (stereo partly specified), the IC50 amounted to 41 µM.

Take `CC(C)C[C@H](NC(=O)C(O)c1cccc2ccccc12)[C@@H](O)CC(=O)N[C@H](C(=O)NCc1ccc(C(=O)O)cc1)C(C)C` (stereo partly specified): it took 50 µM to reach half-maximal inhibition (IC50).

`CSCC[C@H](NC(=O)[C@@H](NC(=O)OC(C)(C)C)C(C)C)C(=O)NC(CC(C)C)[C@@H](O)CC(=O)N[C@@H](C(=O)NCCCC(=O)O)C(C)C` (stereo partly specified) displayed an IC50 of 47 µM.

As to `COC(=O)[C@@H]1CC(NC(=O)[C@@H](NC(=O)C[C@H](O)[C@H](CC(C)C)NC(=O)C(O)c2cccc3ccccc23)C(C)C)C[C@H](C(=O)OC)C1` (stereo partly specified), the IC50 came out at 140 µM.

The compound `CC(C)CC(NC(=O)Cc1cccc2ccccc12)[C@@H](O)CC(=O)N[C@@H](C(=O)N[C@H](C)C(=O)N[C@H](CCC(=O)O)C(=O)N[C@H](Cc1ccccc1)C(=O)O)C(C)C` (stereo partly specified) showed an IC50 of 42 µM.

`CSCC[C@H](NC(=O)[C@@H](NC(=O)OC(C)(C)C)C(C)C)C(=O)NC(CC(C)C)[C@@H](O)CC(=O)N[C@@H](C(=O)NCCC(=O)O)C(C)C` (stereo partly specified) had an IC50 of 30 µM.

With `CC(C)CC(NC(=O)C(O)c1ccccc1OCc1ccccc1)[C@@H](O)CC(=O)N[C@@H](C(=O)N[C@H](C)C(=O)N[C@H](CCC(=O)O)C(=O)N[C@H](Cc1ccccc1)C(=O)O)C(C)C` (stereo partly specified), the IC50 stood at 11 µM.

In the case of `CSCC[C@H](NC(=O)[C@@H](NC(C)=O)C(C)C)C(=O)N[C@@H](CC(C)C)[C@@H](O)CC(=O)N[C@H](C(=O)N[C@@H](C)C(=O)N[C@@H](CCC(=O)O)C(=O)N[C@@H](Cc1ccccc1)C(=O)O)C(C)C` (Ac-VM[Sta]VAEF-OH), the IC50 amounted to 0.3 µM.

Regarding `COC(=O)[C@@H]1CC(NC(=O)[C@H](NC(=O)C[C@H](O)[C@@H](Cc2cc(F)cc(F)c2)NC(=O)C(O)c2ccccc2-c2ccccc2)C(C)C)C[C@H](C(=O)OC)C1` (single isomer, unassigned; isomer 1), the 50% inhibitory concentration (IC50) turned out to be 0.12 µM.

The compound `COC(=O)[C@@H]1CC(NC(=O)[C@H](NC(=O)C[C@H](O)[C@@H](Cc2cc(F)cc(F)c2)NC(=O)C(O)c2ccccc2-c2ccccc2)C(C)C)C[C@H](C(=O)OC)C1` (single isomer, unassigned; isomer 2) showed an IC50 of 10 µM.
